Key:
T-cell [1] = assay: Immunosuppressive activity against concanavalin A-induced BALB/c mouse splenocytes assessed as T-cells activation at 30 uM after 24 hrs by FACS assay; type: functional
Method in brief: (§1)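 Male BALB/c splenocytes (6–8 weeks), 5 × 10⁵, stimulated with ConA 5 μg/mL, with or without compound. After 24 h, cells washed twice in cold PBS and stained with CD25-FITC and CD4-APC for 30 min at 4 °C. Washed again and analysed by flow cytometry as the CD4+CD25+/CD4+ percentage.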

[2] = Immunosuppressive activity in BALB/c mouse splenocytes assessed as inhibition of concanavalin A-induced cell proliferation at 30 uM after 48 hrs by MTT assay; type: functional; conditions: Splenocyte
Method in brief: (§2)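 Spleen cells (5 × 10⁵) from male BALB/c mice aged 6–8 weeks, erythrocytes lysed, stimulated with ConA 5 μg/mL in RPMI-1640/10% FBS. Compounds diluted from DMSO stock. ConA-stimulated cells used as control. Proliferation read by MTT added 4 h before end of culture, SDS/DMF lysis for 6 h, absorbance at 570 nm.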

Splenocyte [3] = assay: Immunosuppressive activity against concanavalin A-induced BALB/c mouse splenocytes assessed as inhibition of [3H]thymidine incorporation at 10 uM by liquid scintillation counting; type: functional
[4] = Cytotoxicity against BALB/c mouse splenocytes at 10 uM after 48 hrs by MTT assay; type: cell-based, Splenocyte; conditions: read-out: INH
Method in brief: (§3)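 BALB/c spleen single-cell suspension, erythrocytes depleted with Tris-buffered NH4Cl (0.155 M NH4Cl, 16.5 mM Tris, pH 7.2). Cells cultured in RPMI-1640 with 10% FBS and compound diluted from DMSO stock (0.1% DMSO in control). Medium-alone cells served as control. MTT (5 mg/mL) added 4 h before end of culture, then SDS/DMF lysis buffer (pH 7.2) for 6 h. Absorbance read at 570 nm and growth inhibition % calculated.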

[5] = Cytotoxicity against BALB/c mouse splenocytes at 100 uM after 48 hrs by MTT assay; type: cell-based, Splenocyte; conditions: read-out: INH; method in brief: as §3
T-cell [6] = assay: Immunosuppressive activity against concanavalin A-induced BALB/c mouse splenocytes assessed as T-cells activation at 10 uM after 24 hrs by FACS assay; type: functional; method in brief: as §1
T-cell [7] = assay: Immunosuppressive activity against concanavalin A-induced BALB/c mouse splenocytes assessed as T-cells activation at 1 uM after 24 hrs by FACS assay; type: functional; method in brief: as §1
[8] = Cytotoxicity against BALB/c mouse splenocytes at 30 uM after 48 hrs by MTT assay; type: cell-based, Splenocyte; conditions: read-out: INH; method in brief: as §3
Splenocyte [9] = assay: Immunosuppressive activity against concanavalin A-induced BALB/c mouse splenocytes assessed as inhibition of [3H]thymidine incorporation at 1 uM by liquid scintillation counting; type: functional
T-cell [10] = assay: Immunosuppressive activity against concanavalin A-induced BALB/c mouse splenocytes assessed as T-cells activation at 3 uM after 24 hrs by FACS assay; type: functional; method in brief: as §1
Splenocyte [11] = assay: Immunosuppressive activity against concanavalin A-induced BALB/c mouse splenocytes assessed as inhibition of [3H]thymidine incorporation at 30 uM by liquid scintillation counting; type: functional
[12] = Immunosuppressive activity in BALB/c mouse splenocytes assessed as inhibition of concanavalin A-induced cell proliferation at 100 uM after 48 hrs by MTT assay; type: functional; conditions: Splenocyte; method in brief: as §2
[13] = Immunosuppressive activity in BALB/c mouse splenocytes assessed as inhibition of concanavalin A-induced cell proliferation at 10 uM after 48 hrs by MTT assay; type: functional; conditions: Splenocyte; method in brief: as §2

Structure (SMILES) | Activity (T-cell [1]) | inhibition at 30 µM [2] | inhibition at 10 µM (Splenocyte [3]) | cytotoxicity at 48 h, 10 µM [4] | cytotoxicity at 48 h, 100 µM [5] | Activity (T-cell [6]) | Activity (T-cell [7]) | cytotoxicity at 48 h, 30 µM [8] | inhibition at 1 µM (Splenocyte [9]) | Activity (T-cell [10]) | inhibition at 30 µM (Splenocyte [11]) | inhibition at 100 µM [12] | inhibition at 10 µM [13]
COc1cc(OC)c2c(OC(=O)c3ccccc3C)ccnc2c1 | 75.65% | 91.4% | 55.4% | 9.4% | 64% | 85.45% | 93.81% | 53.9% | 2.2% | 92.54% | 94.6% | 92.2% | 70.3%
CCCCC(=O)Oc1ccnc2cc(OC)cc(OC)c12 | – | 5.3% | – | 4.5% | 9.4% | – | – | 10.5% | – | – | – | 13.9% | 4.1%
COc1ccc(C(=O)Oc2ccnc3cc(OC)cc(OC)c23)cc1 | – | 11% | – | 8.2% | 13.4% | – | – | 11.3% | – | – | – | 17.7% | 7.8%
COC(=O)c1ccc(C(=O)Oc2ccnc3cc(OC)cc(OC)c23)cc1 | – | 27.8% | – | 6.6% | 23.6% | – | – | 2.2% | – | – | – | 91.4% | 15.7%
COc1cc(OC)c2c(O[C@@H]3O[C@H](CO)[C@@H](O)[C@H](O)[C@H]3O)ccnc2c1 | – | 6% | – | 7.6% | 9.5% | – | – | 9.1% | – | – | – | 20.4% | 3.6%
COc1cc(OC)c2c(OC(=O)c3ccc([N+](=O)[O-])cc3)ccnc2c1 | – | 34.1% | – | 6% | 9.5% | – | – | 11.1% | – | – | – | 64% | 18.4%
COc1cc(OC)c2c(OC(=O)c3cccc(Cl)c3)ccnc2c1 | – | 42% | – | 3.1% | 12.2% | – | – | 9.4% | – | – | – | 90.8% | 20.6%
COc1cc(OC)c2c(OC(=O)c3ccc(Cl)cc3Cl)ccnc2c1 | – | 62.3% | – | 16.5% | 22.7% | – | – | 20.8% | – | – | – | 79.2% | 35.3%
COc1cc(OC)c2c(OC(=O)c3cc(Br)cc(Br)c3)ccnc2c1 | – | 10% | – | 5.5% | 6.3% | – | – | 9.4% | – | – | – | 12.1% | 6.4%
COc1cc(OC)c2c(OC(=O)c3ccc(Cl)cc3)ccnc2c1 | – | 47.4% | – | 3.4% | 21.9% | – | – | 0.3% | – | – | – | 86.3% | 30.1%
O=c1cc[nH]c2cc(O)cc(O)c12 | – | 1.7% | – | 1.8% | 8.6% | – | – | 10.9% | – | – | – | 18% | -0.9%
CCCCCCCCC(=O)Oc1ccnc2cc(OC)cc(OC)c12 | – | 2% | – | 6.4% | 11.6% | – | – | 2% | – | – | – | 31.9% | 4.4%
Cc1cc(=O)c2c(O)cc(O)cc2[nH]1 | – | 4.4% | – | 9.1% | 11.2% | – | – | 9.9% | – | – | – | 26.7% | 7.5%
COc1cc(OC)c2c(OC(=O)c3cccc([N+](=O)[O-])c3)ccnc2c1 | – | 42% | – | 3.3% | 12.2% | – | – | 8.1% | – | – | – | 82.8% | 18.8%
COc1cc(OC)c2c(OC(=O)c3ccccc3I)cc(C)nc2c1 | – | 54% | – | -3.4% | 37.6% | – | – | 18.2% | – | – | – | 91.5% | 19.9%

Source: ChEMBL document CHEMBL1154117, “Synthesis and evaluation of a novel series of quinoline derivatives with immunosuppressive activity” (Bioorg Med Chem, 2009)
